We go through eleven molecules from ChEMBL document CHEMBL1671666, “Anti-human immunodeficiency virus activity, cross-resistance, cytotoxicity, and intracellular pharmacology of the 3'-azido-2',3'-dideoxypurine nucleosides” (Antimicrob Agents Chemother, 2009).

The target in experiment [1] is Human immunodeficiency virus type 1 reverse transcriptase (Human immunodeficiency virus 1) (UniProt Q72547). Briefly: Activity at HIV1 reverse transcriptase measured after 30 mins. An outline of the steps:
(§1)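 Pre-steady-state rapid quench with purified WT HIV-1 RT. Quenched with 0.5 M EDTA between 10 ms and 30 min. Products resolved on 7 M urea-16% polyacrylamide gels. Gives kpol and Kd; selectivity = (kpol/Kd)dNTP/(kpol/Kd)NRTI-TP. At least three independent experiments, mean ± SD.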

Experiment [2] has the same target. Briefly: Ratio of Kpol to Kd for HIV1 reverse transcriptase. An outline of the steps:
as §1

The target in experiment [3] is Human immunodeficiency virus type 1 reverse transcriptase (Human immunodeficiency virus 1, UniProt Q72547). In words: Binding affinity to HIV1 reverse transcriptase. In short, it runs like this:
as §1

In experiment [4] the target is Human immunodeficiency virus type 1 reverse transcriptase (Human immunodeficiency virus 1) (UniProt Q72547). Briefly: Selectivity, ratio of Kpol to Kd for dGTP to Kpol to Kd for compound at HIV1 reverse transcriptase. In short, it runs like this: as §1
The target is the same in experiment [5]. In words: Selectivity, ratio of Kpol to Kd for dCTP to Kpol to Kd for compound at HIV1 reverse transcriptase. An outline of the steps:
as §1

Experiment [6] relates to Human immunodeficiency virus 1. Briefly: Antiviral activity against HIV1 infected in human HeLa P4/R5 cells assessed as inhibition of viral replication. To be noted: Human immunodeficiency virus 1, HeLa. The experiment is classed as functional, organism-based. An outline of the steps: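 Single-cycle assay in P4/R5 HeLa cells carrying an HIV LTR-driven, Tat-activated β-galactosidase gene. Cells kept in phenol red-free DMEM with 10% FBS and 0.5 μg/ml puromycin. Virus stock titred on these cells by threefold endpoint dilution (Reed-Muench). At least three independent experiments.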

In experiment [7] the test system is Human immunodeficiency virus 1. In words: Antiviral activity against HIV1 infected in human PBMC assessed as inhibition of viral replication. The format is functional, organism-based. An outline of the steps:
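PBMC from healthy seronegative donors, isolated on a Ficoll-Hypaque gradient and stimulated with PHA for 2-3 days before infection. At least three independent experiments.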

The test system of experiment [8] is Human immunodeficiency virus 1. Briefly: Antiviral activity against HIV1 infected in human MT2 cells assessed as inhibition of viral replication. The note with it: Human immunodeficiency virus 1, MT2. The format is functional, organism-based.
The subject of experiment [9] is Human immunodeficiency virus 1. Briefly: Antiviral activity against HIV1 harboring reverse transcriptase K65R mutant infected in human HeLa P4/R5 cells assessed as inhibition of viral replication. The experiment is classed as functional, organism-based. The note with it: Human immunodeficiency virus 1, HeLa. An outline of the steps: (§2)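 Single-replication-cycle assay in P4/R5 cells: HeLa stably carrying a Tat-activated β-galactosidase gene under an HIV LTR promoter, grown in phenol red-free DMEM with 10% FBS and 0.5 μg/ml puromycin. Virus stocks were titred in P4/R5 cells by threefold endpoint dilution (Reed–Muench).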

Experiment [10] concerns Human immunodeficiency virus 1. In words: Ratio of IC50 for HIV1 harboring reverse transcriptase K65R mutant infected in human HeLa P4/R5 cells to wild type HIV1 infected in human HeLa P4/R5 cells. The format is functional. In short, it runs like this:
as §2

The target in experiment [11] is Human immunodeficiency virus type 1 reverse transcriptase (Human immunodeficiency virus 1) (UniProt Q72547). In words: Selectivity, ratio of Kpol to Kd for dATP to Kpol to Kd for compound at HIV1 reverse transcriptase. An outline of the steps: as §1
For experiment [12], the system named is Human immunodeficiency virus 1. Briefly: Antiviral activity against HIV1 harboring reverse transcriptase L74V mutant infected in human HeLa P4/R5 cells assessed as inhibition of viral replication. The format is functional, organism-based. The note with it: Human immunodeficiency virus 1, HeLa. An outline of the steps:
as §2

The test system of experiment [13] is Human immunodeficiency virus 1. In words: Antiviral activity against HIV1 harboring reverse transcriptase M184V mutant infected in human HeLa P4/R5 cells assessed as inhibition of viral replication. The format is functional, organism-based. To be noted: Human immunodeficiency virus 1, HeLa. In short, it runs like this:
as §2

In experiment [14] the test system is Human immunodeficiency virus 1. Briefly: Ratio of IC50 for HIV1 harboring reverse transcriptase L74V mutant infected in human HeLa P4/R5 cells to wild type HIV1 infected in human HeLa P4/R5 cells. The experiment is classed as functional. An outline of the steps: as §2
Experiment [15] concerns Human immunodeficiency virus 1. Briefly: Ratio of IC50 for HIV1 harboring reverse transcriptase M184V mutant infected in human HeLa P4/R5 cells to wild type HIV1 infected in human HeLa P4/R5 cells. The format is functional. An outline of the steps:
as §2

In experiment [16] the target is Human immunodeficiency virus type 1 reverse transcriptase (Human immunodeficiency virus 1) (UniProt Q72547). In words: Selectivity, ratio of Kpol to Kd for TTP to Kpol to Kd for compound at HIV1 reverse transcriptase. An outline of the steps: as §1

pIC50, pKd: −log10 of the molar value.

The molecule `Nc1nc(=O)c2ncn([C@H]3C=C[C@@H](COP(=O)(O)OP(=O)(O)OP(=O)(O)O)C3)c2[nH]1` (single isomer, unassigned) [CARBOVIR 5'-TRIPHOSPHATE, (-)-] returned an Activity in experiment [1] of 0.6 s⁻¹. In experiment [2], the Ratio was determined as 0.16 µM⁻¹ s⁻¹. The same molecule gave a pKd in experiment [3] of 5.40. The Selectivity ratio in experiment [4] is 11.2.
The molecule `Nc1ccn([C@H]2CC[C@@H](COP(=O)(O)OP(=O)(O)OP(=O)(O)O)O2)c(=O)n1` [DDCTP] had an Activity in [1] of 0.4 s⁻¹. For the same molecule, the Ratio in experiment [2] is 0.2 µM⁻¹ s⁻¹. For the same molecule, in experiment [3], the pKd was 5.57. Further, the Selectivity ratio in experiment [5] worked out at 6.7.
Turning to `Nc1nc(=O)n([C@@H]2CS[C@H](CO)O2)cc1F` [EMTRICITABINE], the pIC50 in experiment [6] is 6.77; in experiment [7], 9.00; in experiment [8], 7.36.
In [1], `Nc1ncnc2c1ncn2[C@H]1C[C@H](O)[C@@H](COP(=O)(O)OP(=O)(O)OP(=O)(O)O)O1` showed an Activity of 24.4 s⁻¹. The Ratio in experiment [2] came out at 7.6 µM⁻¹ s⁻¹. The molecule further gave a pKd in experiment [3] of 5.49.
For `CC(C)OC(=O)OCOP(=O)(CO[C@H](C)Cn1cnc2c(N)ncnc21)OCOC(=O)OC(C)C.O=C(O)/C=C/C(=O)O` [TENOFOVIR DISOPROXIL FUMARATE], the pIC50 in [9] is 4.94; in experiment [6], 5.33; in experiment [7] it was 7.85; in [8], 6.27. Moreover, the “Ratio IC50” value in experiment [10] is 2.5.
`C[C@H](Cn1cnc2c(N)ncnc21)OCP(=O)(O)OP(=O)(O)OP(=O)(O)O`: the Selectivity ratio in [11] amounted to 5.3. In [1], this molecule had an Activity of 6.2 s⁻¹. Besides, the Ratio in [2] is 1.4 µM⁻¹ s⁻¹. The pKd in experiment [3] was 5.37.
On to `Nc1ncnc2c1ncn2[C@H]1CC[C@@H](COP(=O)(O)OP(=O)(O)OP(=O)(O)O)O1` [DDA-TRIPHOSPHATE], for which the Selectivity ratio in [11] came to 7.5. In experiment [1], this molecule gave an Activity of 5.4 s⁻¹. The Ratio in experiment [2] was 1 µM⁻¹ s⁻¹. Further, the pKd in experiment [3] is 5.28.
`O=c1[nH]cnc2c1ncn2[C@H]1CC[C@@H](CO)O1` [DIDANOSINE]: the pIC50 in [9] was 5.20; in [6], 5.64; in experiment [12] it was 5.08; in [13], 5.34; in [7] it was 7.00; in [8], 6.31. In addition, the “Ratio IC50” value in [14] is 3.6; in experiment [15], 2; in [10], 2.7.
With `Nc1ccn([C@@H]2CS[C@H](COP(=O)(O)OP(=O)(O)OP(=O)(O)O)O2)c(=O)n1`, in [1], the Activity came out at 0.023 s⁻¹. Also, the Ratio in experiment [2] was found to be 0.06 µM⁻¹ s⁻¹. Besides, the Selectivity ratio in experiment [5] is 17.8.
Turning to `Cc1cn([C@H]2C=C[C@@H](CO)O2)c(=O)[nH]c1=O` [STAVUDINE], the pIC50 in experiment [6] is 5.24; in experiment [7], 7.00; in [8], 5.72.
Consider `Cc1cn([C@H]2C[C@H](N=[N+]=[N-])[C@@H](COP(=O)(O)OP(=O)(O)OP(=O)(O)O)O2)c(=O)[nH]c1=O`, for which the Selectivity ratio in experiment [16] is 1. The molecule further yielded an Activity in experiment [1] of 8.8 s⁻¹. The Ratio in experiment [2] came to 4.4 µM⁻¹ s⁻¹.

For orientation: pKd means the Kd on a negative log10 scale, so that one unit is a factor of ten. The low end stands for a high Kd, the high end for a low Kd. As usually defined, the pIC50 is the IC50 on a negative log10 scale, so that one unit is a factor of ten.
